Experimental findings from ChEMBL document CHEMBL1128272, “Stereoselective LSD-like activity in a series of d-lysergic acid amides of (R)- and (S)-2-aminoalkanes” (J Med Chem, 1995) are described below.

The target of assay [1] is T1, 5-hydroxytryptamine receptor 1A (Rattus norvegicus, UniProt P19327).
T1 sequence (P19327 whole entry): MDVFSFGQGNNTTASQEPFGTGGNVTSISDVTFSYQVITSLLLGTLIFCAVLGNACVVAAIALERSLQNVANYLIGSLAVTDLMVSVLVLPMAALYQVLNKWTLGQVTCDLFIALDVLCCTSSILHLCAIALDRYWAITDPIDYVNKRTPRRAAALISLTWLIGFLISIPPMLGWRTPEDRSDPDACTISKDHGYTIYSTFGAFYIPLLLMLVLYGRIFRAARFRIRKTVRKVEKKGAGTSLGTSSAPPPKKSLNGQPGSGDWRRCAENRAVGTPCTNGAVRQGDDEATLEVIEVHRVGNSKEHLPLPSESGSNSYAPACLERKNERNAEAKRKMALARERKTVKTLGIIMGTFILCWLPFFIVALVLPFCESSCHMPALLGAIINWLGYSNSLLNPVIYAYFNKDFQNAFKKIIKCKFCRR
Description: Binding affinity was measured against 5-hydroxytryptamine 1A receptor by displacement of [3H]8-OH-DPAT by lysergic acid amides. Summed up: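 Rat hippocampal membranes from pooled male Sprague-Dawley rats, preincubated at 37 °C, in 50 mM Tris HCl (pH 7.4) with 0.5 mM Na2EDTA, 0.1% ascorbate and 10 μM pargyline. Competition against 0.75 nM [3H]-8-OH-DPAT for 10 min at 37 °C, then GF/C filtration and scintillation counting. Triplicates. Three to four experiments combined, analysed with EBDA/LIGAND.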
In general terms: In a radioligand displacement assay an active substance lowers the binding of a labelled ligand.

Assay [2] has as its target T2, 5-hydroxytryptamine receptor 2A (Rattus norvegicus, UniProt P14842). Description: (§1) Binding affinity was measured against 5-hydroxytryptamine 2A receptor by displacement of [3H]- ketanserin by lysergic acid amides. Put shortly:
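Rat frontal cortex membranes from pooled male Sprague-Dawley rats, preincubated at 37 °C, in 50 mM Tris HCl (pH 7.4) with 0.5 mM Na2EDTA, 0.1% ascorbate, 10 μM pargyline and 5.7 mM CaCl2. Triplicates. Three to four experiments combined.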

Assay [3] deals with Rattus norvegicus. Put plainly: Compound was tested for its effect on animals. Value reported as number of rats disrupted in trained rats at a dose of 86 (nmol/kg). Format: functional. Summed up: (§2)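 Two-lever drug discrimination in food-restricted rats (~80% free-feeding weight) trained on FR 50 to tell saline from LSD tartrate (186 nmol/kg, 0.08 mg/kg ip, 30 min pre-session). Test drugs were given ip in saline, 1 mL/kg. Test sessions ran under extinction, ending at 50 presses on either lever. Testing required 85% training accuracy. Counts of rats tested and disrupted were recorded, plus the percentage selecting the drug lever.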

Assay [4] relates to Rattus norvegicus. Description: Compound was tested for its effect on animals. Value reported as number of rats disrupted in trained rats at a dose of 426 (nmol/kg). Format: functional. Summed up:
as §2

The test system of assay [5] is Rattus norvegicus. Put plainly: Compound was tested for its effect on animals. Value reported as number of rats disrupted in trained rats at a dose of 171 (nmol/kg). In kind it is functional. Summed up:
as §2

Assay [6] has as its system Rattus norvegicus. Put plainly: Compound was tested for its effect on animals. Value reported as number of rats disrupted in trained rats at a dose of 213 (nmol/kg). In kind it is functional. Put shortly: as §2
Assay [7] concerns Rattus norvegicus. Put plainly: Effective dose in trained rats was determined at a dose of 86 (nmol/kg). Format: functional, organism-based.
For assay [8], the system named is Rattus norvegicus. Description: Compound was tested for its effect on animals. Value reported as number of rats disrupted in trained rats at a dose of 128 (nmol/kg). In kind it is functional. Summed up: as §2
Assay [9] concerns Rattus norvegicus. Put plainly: Percentage of animals selecting drug lever in trained rats at a dose 426 (nmol/kg). In kind it is functional. Summed up: as §2
Assay [10] relates to Rattus norvegicus. Description: Percentage of animals selecting drug lever in trained rats at a dose 86 (nmol/kg). In kind it is functional. Summed up:
(§3)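 Drug-naive rats held at about 80% of free-feeding weight were trained on a two-lever FR50 food schedule to tell ip LSD tartrate (186 nmol/kg, 0.08 mg/kg) from saline, given 30 min before sessions. Test drugs were given ip in saline (1 mL/kg). Tests ran under extinction and ended at 50 presses on either lever. Rats had to hold 85% correct on training days. Read-out was % selecting the drug lever per dose.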

Assay [11] relates to Rattus norvegicus. Description: Percentage of animals selecting drug lever in trained rats at a dose 128 (nmol/kg). In kind it is functional. Put shortly:
as §2

In assay [12] the test system is Rattus norvegicus. Description: Percentage of animals selecting drug lever in trained rats at a dose 171 (nmol/kg). In kind it is functional. Summed up:
as §2

For assay [13], the system named is Rattus norvegicus. Put plainly: Percentage of animals selecting drug lever in trained rats at a dose 213 (nmol/kg). In kind it is functional. Put shortly:
as §2

The subject of assay [14] is Rattus norvegicus. Put plainly: Compound was tested for its effect on animals. Value reported as number of rats disrupted in trained rats at a dose of 500 (nmol/kg). Format: functional. Summed up:
as §2

The subject of assay [15] is Rattus norvegicus. Description: Compound was tested for its effect on animals. Value reported as number of rats disrupted in trained rats at a dose of 63 (nmol/kg). In kind it is functional. Summed up: as §2
The subject of assay [16] is Rattus norvegicus. Put plainly: Compound was tested for its effect on animals. Value reported as number of rats disrupted in trained rats at a dose of 250 (nmol/kg). In kind it is functional. Summed up:
as §2

The test system of assay [17] is Rattus norvegicus. Put plainly: Effective dose in trained rats was determined at a dose of 63 (nmol/kg) Value in parentheses are with 95% confidence intervals. In kind it is functional.
Assay [18] relates to Rattus norvegicus. Description: Compound was tested for its effect on animals. Value reported as number of rats disrupted in trained rats at a dose of 125 (nmol/kg). In kind it is functional. Summed up:
as §2

Assay [19] relates to Rattus norvegicus. Put plainly: Percentage of animals selecting drug lever in trained rats at a dose 250 (nmol/kg). In kind it is functional. Put shortly: as §2
Assay [20] relates to Rattus norvegicus. Description: Percentage of animals selecting drug lever in trained rats at a dose 500 (nmol/kg). In kind it is functional. Put shortly:
as §3

The subject of assay [21] is Rattus norvegicus. Description: Percentage of animals selecting drug lever in trained rats at a dose 63 (nmol/kg). In kind it is functional. Summed up: as §3
Assay [22] has as its system Rattus norvegicus. Description: Potency in trained rats was determined with relative to reference compound […] at a dose of 63 (nmol/kg). In kind it is functional.
The subject of assay [23] is Rattus norvegicus. Description: Percentage of animals selecting drug lever in trained rats at a dose 125 (nmol/kg). In kind it is functional. Summed up: as §2
Assay [24] has as its system Rattus norvegicus. Description: Compound was tested for its effect on animals. Value reported as number of rats disrupted in trained rats at a dose of 47 (nmol/kg). In kind it is functional. Summed up: as §2
Assay [25] has as its system Rattus norvegicus. Put plainly: Compound was tested for its effect on animals. Value reported as number of rats disrupted in trained rats at a dose of 93 (nmol/kg). Format: functional. Summed up: as §2
The test system of assay [26] is Rattus norvegicus. Description: Compound was tested for its effect on animals. Value reported as number of rats disrupted in trained rats at a dose of 186 (nmol/kg). Format: functional. Put shortly: as §2
Assay [27] deals with Rattus norvegicus. Put plainly: Compound was tested for its effect on animals. Value reported as number of rats disrupted in trained rats at a dose of 23 (nmol/kg). In kind it is functional. Put shortly:
as §2

The subject of assay [28] is Rattus norvegicus. Put plainly: Effective dose in trained rats was determined at a dose of 12 (nmol/kg). Format: functional.
Assay [29] relates to Rattus norvegicus. Description: Compound was tested for its effect on animals. Value reported as number of rats disrupted in trained rats at a dose of 12 (nmol/kg). In kind it is functional. Put shortly:
as §2

In assay [30] the test system is Rattus norvegicus. Description: Percentage of animals selecting drug lever in trained rats at a dose 23 (nmol/kg). In kind it is functional. Put shortly:
as §2

Assay [31] relates to Rattus norvegicus. Put plainly: Percentage of animals selecting drug lever in trained rats at a dose 47 (nmol/kg). In kind it is functional. Put shortly: as §3
In assay [32] the test system is Rattus norvegicus. Description: Percentage of animals selecting drug lever in trained rats at a dose 93 (nmol/kg). Format: functional. Summed up: as §3
In assay [33] the test system is Rattus norvegicus. Put plainly: Potency in trained rats was determined with relative to reference compound […] at a dose of 12 (nmol/kg). In kind it is functional.
Assay [34] concerns Rattus norvegicus. Description: Percentage of animals selecting drug lever in 1-Trained rats at a dose 186 (nmol/kg). Format: functional. Summed up: as §2
Assay [35] relates to Rattus norvegicus. Put plainly: Percentage of animals selecting drug lever in trained rats at a dose 12 (nmol/kg). Format: functional. Summed up:
as §2

Assay [36] has as its target T2, 5-hydroxytryptamine receptor 2A. The description is as §1. Put shortly:
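Rat frontal cortex membranes from pooled male Sprague-Dawley rats, preincubated at 37 °C, in 50 mM Tris HCl (pH 7.4) with 0.5 mM Na2EDTA, 0.1% ascorbate, 10 μM pargyline and 5.7 mM CaCl2. Displacement of 0.75 nM [3H]ketanserin with 200–400 μg protein for 15 min at 37 °C, then GF/C filtration. Triplicates. Three to four experiments combined.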
This is another data set of the same source.

Assay [37] has as its system Rattus norvegicus. Put plainly: Compound was tested for its effect on animals. Value reported as number of rats disrupted in trained rats at a dose of 440 (nmol/kg). Format: functional. Summed up: as §2
The subject of assay [38] is Rattus norvegicus. Put plainly: Compound was tested for its effect on animals. Value reported as number of rats disrupted in trained rats at a dose of 1760 (nmol/kg). In kind it is functional. Put shortly:
as §2

Assay [39] concerns Rattus norvegicus. Put plainly: Effective dose in trained rats was determined at a dose of 220 (nmol/kg). Format: functional, organism-based.
The subject of assay [40] is Rattus norvegicus. Description: Percentage of animals selecting drug lever in trained rats at a dose 440 (nmol/kg). Format: functional. Summed up:
as §2

Assay [41] has as its system Rattus norvegicus. Description: Percentage of animals selecting drug lever in trained rats at a dose 1760 (nmol/kg). Format: functional. Put shortly: as §2
For assay [42], the system named is Rattus norvegicus. Put plainly: Percentage of animals selecting drug lever in trained rats at a dose 220 (nmol/kg). Format: functional. Put shortly: as §2

Calls of active or inactive are those of the source. No cut-off for these calls is given here.

T2 sequence (P14842 whole entry): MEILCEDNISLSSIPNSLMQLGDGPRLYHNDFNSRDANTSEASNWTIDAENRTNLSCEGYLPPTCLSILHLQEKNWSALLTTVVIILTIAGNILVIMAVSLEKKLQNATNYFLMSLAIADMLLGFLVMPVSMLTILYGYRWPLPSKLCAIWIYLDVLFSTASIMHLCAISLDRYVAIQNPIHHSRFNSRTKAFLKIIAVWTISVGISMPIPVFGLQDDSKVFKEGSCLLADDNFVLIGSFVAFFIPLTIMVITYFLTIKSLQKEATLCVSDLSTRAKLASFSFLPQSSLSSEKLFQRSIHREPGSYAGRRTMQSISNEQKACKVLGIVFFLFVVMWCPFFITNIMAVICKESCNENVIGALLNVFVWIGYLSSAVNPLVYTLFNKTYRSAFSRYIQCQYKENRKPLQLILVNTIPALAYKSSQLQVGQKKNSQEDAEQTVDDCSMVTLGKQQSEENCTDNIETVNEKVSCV

For orientation: Ki means a measure of affinity in units of concentration, obtained from inhibition or displacement. A low value points to higher affinity. As usually defined, the ED50 is the dose that gives a 50% effect, or the effect in half of the subjects. On to `CCCC[C@@H](C)NC(=O)[C@@H]1C=C2c3cccc4[nH]cc(c34)C[C@H]2N(C)C1`, for which the Ki in assay [1] was found to be 0.32 nM; in [2] it was 16 nM. The D in [3] turned out to be 10%; in assay [4], 0%; in assay [5] it was 0%; in assay [6], 27%; in assay [8], 0%. Also, the ED50 result in assay [7] was “Weak activity”. Further, the SDL in [9] is on record as 0%; in assay [10], 22%; in assay [11], 40%; in [12] it was 55%; in assay [13] it was 50%.

Take `CCC(CC)NC(=O)[C@@H]1C=C2c3cccc4[nH]cc(c34)C[C@H]2N(C)C1`: the Ki was 2.1 nM in [1] and 8 nM in assay [2]. The D came out at 14% in [14], 0% in [15], 0% in assay [16] and 0% in assay [18]. The ED50 in [17] turned out to be 0.052 µmol/kg. The SDL in assay [19] came to 85%; in [20] it was 92%; in assay [21], 58%; in assay [23] it was 67%. The same compound yielded a Potency in assay [22] of 0.92.

Consider `CCCCC[C@@H](C)NC(=O)[C@@H]1C=C2c3cccc4[nH]cc(c34)C[C@H]2N(C)C1`, for which the Ki was 3.3 nM in assay [1] and 80 nM in assay [2].

`CC[C@@H](C)NC(=O)[C@@H]1C=C2c3cccc4[nH]cc(c34)C[C@H]2N(C)C1` gave a Ki in assay [2] of 8.8 nM. In addition, the D in assay [24], in assay [25], in assay [26], in assay [27] and in assay [29] was 0% throughout. Besides, the ED50 in assay [28] came out at 0.033 µmol/kg. Besides, the SDL in [30] is 50%; in [31], 75%; in assay [32] it was 75%; in assay [34] it was 88%; in assay [35], 13%. Moreover, the Potency in assay [33] was found to be 1.45.

For `CCCC(C)NC(=O)[C@@H]1C=C2c3cccc4[nH]cc(c34)C[C@H]2N(C)C1` (some centres undefined), the Ki in assay [1] stood at 8 nM; in assay [36], 105 nM. Further, the D worked out at 0% in assay [37], 11% in assay [38] and 0% in [26]. In addition, in [39], the ED50 result was “inactive”. For the same compound, the results for the SDL in assay [40], in assay [41] and in assay [42] were 0%, 25% and 0%, respectively.
